Source: ChEMBL document CHEMBL3351984, “Structure-based design and synthesis of antiparasitic pyrrolopyrimidines targeting pteridine reductase 1” (J Med Chem, 2014)
Activity calls are given as the source filed them. The calls are words filed in the database; no cut-off is given here.

Test system: Trypanosoma brucei brucei
Assay: Antitrypanocidal activity against bloodstream forms of Trypanosoma brucei brucei Lister 427 after 6 hrs by time-kill assay
Format: functional, organism-based
Conditions: not given

SMILES | Activity
Cc1ccc(C(C[N+](=O)[O-])c2c(N)nc(N)nc2N)cc1 (stereo unspecified) | inactive
Nc1nc(N)c(C(C[N+](=O)[O-])c2ccccc2)c(=O)[nH]1 (stereo unspecified) | inactive
Nc1nc2[nH]c(-c3ccc(CCCN4CCOCC4)cc3)c(-c3ccccc3)c2c(=O)[nH]1 | inactive
Nc1nc(N)c2c(-c3ccccc3)c(-c3ccccc3)[nH]c2n1 | inactive
Nc1nc(N)c2c(-c3ccccc3)c(-c3ccc(F)cc3)[nH]c2n1 | inactive
Nc1nc(N)c(C(C[N+](=O)[O-])c2ccc(F)cc2)c(NC2CCCCC2)n1 (stereo unspecified) | inactive
Nc1nc2[nH]c(-c3ccc(F)cc3)c(-c3ccccc3)c2c(=O)[nH]1 | inactive
Cc1ccc(C(C[N+](=O)[O-])c2c(N)nc(N)[nH]c2=O)cc1 (stereo unspecified) | inactive
Nc1nc(N2CCSCC2)c2cc[nH]c2n1 | inactive
Nc1nc(N)c(C(CCc2ccccc2)C[N+](=O)[O-])c(N)n1 (stereo unspecified) | inactive
CC(C)Oc1nc(N)nc(N)c1C(C[N+](=O)[O-])c1ccc(F)cc1 (stereo unspecified) | inactive
Nc1nc(N)c(C(CCc2ccccc2)C[N+](=O)[O-])c(=O)[nH]1 (stereo unspecified) | inactive
Nc1nc2[nH]cc(CCc3ccccc3)c2c(=O)[nH]1 | inactive
COc1nc(N)nc2[nH]cc(C#N)c12 | inactive
CC(C)COc1nc(N)nc(N)c1C(C[N+](=O)[O-])c1ccc(F)cc1 (stereo unspecified) | inactive
Nc1nc(N)c(C(C[N+](=O)[O-])c2ccc(F)cc2)c(N)n1 (stereo unspecified) | inactive
Nc1nc2[nH]c(-c3ccccc3)c(-c3ccccc3)c2c(=O)[nH]1 | inactive
Nc1nc(N)c(C(C[N+](=O)[O-])c2ccc(F)cc2)c(=O)[nH]1 (stereo unspecified) | inactive
N#Cc1c(-c2cccc(C=O)c2)[nH]c2nc(N)nc(N)c12 | inactive
Nc1nc(N)c(C(C[N+](=O)[O-])c2ccccc2)c(N)n1 (stereo unspecified) | inactive
N#Cc1c[nH]c2nc(N)nc(N3CCSCC3)c12 | inactive
N#Cc1c[nH]c2nc(N)nc(N)c12 | inactive

Test system: Mus musculus
Assay: Toxicity in ICR mouse assessed as fatality at 100 mg/kg, ip
Format: organism-based
Set-up: dose 100 mg/kg, route intraperitoneal
Conditions: in vivo
Outline: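 Maximum tolerated dose study in mice at 10, 30 and 100 mg/kg, scoring clinical signs and fatality.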

SMILES | Activity
Nc1nc(N)c2c(-c3ccccc3)c(-c3ccc(F)cc3)[nH]c2n1 | Toxic

Test system: Mus musculus
Assay: Toxicity in ICR mouse assessed as transient clinical signs at 30 mg/kg, ip
Format: organism-based
Set-up: dose 30 mg/kg, route intraperitoneal
Conditions: in vivo

SMILES | Activity
Nc1nc(N)c2c(-c3ccccc3)c(-c3ccc(F)cc3)[nH]c2n1 | Toxic

Test system: Mus musculus
Assay: Toxicity in ICR mouse assessed as clinical signs at 10 mg/kg, ip
Format: organism-based
Set-up: dose 10 mg/kg, route intraperitoneal
Conditions: in vivo

SMILES | Activity
Nc1nc(N)c2c(-c3ccccc3)c(-c3ccc(F)cc3)[nH]c2n1 | Non-toxic

Test system: Trypanosoma brucei brucei
Assay: Antitrypanocidal activity against Trypanosoma brucei brucei Lister 427 infected in ICR mouse assessed as reduction in parasitemia at 30 mg/kg, ip qd administered 24 hrs post infection for 4 consecutive days
Format: functional, organism-based
Set-up: dose 30 mg/kg
Conditions: not given

SMILES | Activity
Nc1nc(N)c2c(-c3ccccc3)c(-c3ccc(F)cc3)[nH]c2n1 | Active
